The record followed here is ChEMBL document CHEMBL3769320, “Cell Penetrant Inhibitors of the KDM4 and KDM5 Families of Histone Lysine Demethylases. 2. Pyrido[3,4-d]pyrimidin-4(3H)-one Derivatives” (J Med Chem, 2016).

Some results are limits rather than exact numbers.

The target of data set [1] is T1, Lysine-specific demethylase 4A (Homo sapiens, UniProt O75164).
T1 sequence (O75164 whole entry): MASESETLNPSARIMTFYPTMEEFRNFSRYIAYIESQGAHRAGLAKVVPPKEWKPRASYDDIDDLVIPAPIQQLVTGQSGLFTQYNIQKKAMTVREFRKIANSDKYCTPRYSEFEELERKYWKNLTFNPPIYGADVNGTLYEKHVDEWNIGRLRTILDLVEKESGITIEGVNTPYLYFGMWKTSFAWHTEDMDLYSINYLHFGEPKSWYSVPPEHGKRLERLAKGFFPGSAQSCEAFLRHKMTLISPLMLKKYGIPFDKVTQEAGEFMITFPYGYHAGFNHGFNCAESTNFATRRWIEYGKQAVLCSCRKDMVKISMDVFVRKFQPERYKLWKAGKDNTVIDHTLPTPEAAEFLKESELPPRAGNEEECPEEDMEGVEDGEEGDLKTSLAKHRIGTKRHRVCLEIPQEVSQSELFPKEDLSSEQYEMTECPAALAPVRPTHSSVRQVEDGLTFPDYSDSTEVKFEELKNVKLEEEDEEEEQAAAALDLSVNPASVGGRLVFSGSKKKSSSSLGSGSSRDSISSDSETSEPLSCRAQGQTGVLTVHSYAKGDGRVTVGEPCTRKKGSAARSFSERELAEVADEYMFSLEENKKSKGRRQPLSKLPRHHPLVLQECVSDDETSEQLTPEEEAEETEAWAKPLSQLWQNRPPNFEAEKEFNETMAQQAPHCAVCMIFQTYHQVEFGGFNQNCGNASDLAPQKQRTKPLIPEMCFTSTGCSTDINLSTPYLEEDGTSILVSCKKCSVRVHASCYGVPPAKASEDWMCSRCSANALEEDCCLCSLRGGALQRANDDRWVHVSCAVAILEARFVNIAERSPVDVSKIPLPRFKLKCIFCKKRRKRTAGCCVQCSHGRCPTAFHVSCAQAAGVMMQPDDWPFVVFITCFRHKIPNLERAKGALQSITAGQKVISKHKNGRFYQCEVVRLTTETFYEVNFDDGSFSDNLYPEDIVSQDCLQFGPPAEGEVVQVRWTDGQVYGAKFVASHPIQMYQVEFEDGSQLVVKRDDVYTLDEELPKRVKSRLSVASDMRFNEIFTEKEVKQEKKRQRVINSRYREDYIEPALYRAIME
Put plainly: Inhibition of KDM4A (unknown origin) by RFMS assay.

The target of data set [2] is T2, Lysine-specific demethylase 4C (Homo sapiens, UniProt Q9H3R0).
T2 sequence (Q9H3R0 whole entry): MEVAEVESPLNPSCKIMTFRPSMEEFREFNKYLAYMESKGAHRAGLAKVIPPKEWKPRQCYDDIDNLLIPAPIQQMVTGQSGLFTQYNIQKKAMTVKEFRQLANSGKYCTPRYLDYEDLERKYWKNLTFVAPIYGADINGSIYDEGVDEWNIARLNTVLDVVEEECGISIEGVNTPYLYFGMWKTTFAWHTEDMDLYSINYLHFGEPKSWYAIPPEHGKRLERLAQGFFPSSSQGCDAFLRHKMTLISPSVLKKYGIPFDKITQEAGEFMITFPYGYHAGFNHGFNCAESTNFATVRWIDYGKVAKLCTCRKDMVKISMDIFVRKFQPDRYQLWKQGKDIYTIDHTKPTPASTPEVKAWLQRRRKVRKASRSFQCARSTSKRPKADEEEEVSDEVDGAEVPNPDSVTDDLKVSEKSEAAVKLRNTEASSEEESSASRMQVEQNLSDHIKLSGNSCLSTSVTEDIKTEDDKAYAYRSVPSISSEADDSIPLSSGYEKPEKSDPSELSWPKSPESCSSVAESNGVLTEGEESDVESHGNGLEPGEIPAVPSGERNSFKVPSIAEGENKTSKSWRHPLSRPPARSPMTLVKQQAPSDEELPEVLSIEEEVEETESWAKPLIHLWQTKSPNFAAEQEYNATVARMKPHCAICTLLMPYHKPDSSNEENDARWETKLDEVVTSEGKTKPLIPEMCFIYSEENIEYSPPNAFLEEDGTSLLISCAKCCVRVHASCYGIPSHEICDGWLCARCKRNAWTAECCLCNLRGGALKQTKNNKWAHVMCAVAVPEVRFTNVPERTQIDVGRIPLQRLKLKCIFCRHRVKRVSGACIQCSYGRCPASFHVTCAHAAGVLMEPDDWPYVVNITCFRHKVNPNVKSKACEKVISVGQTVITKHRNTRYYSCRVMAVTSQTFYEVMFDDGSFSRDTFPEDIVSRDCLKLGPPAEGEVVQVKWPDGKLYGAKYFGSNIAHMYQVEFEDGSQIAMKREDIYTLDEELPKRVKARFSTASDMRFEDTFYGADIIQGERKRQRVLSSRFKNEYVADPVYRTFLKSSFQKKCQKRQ
Put plainly: Inhibition of N-terminal his-tagged human KDM4C expressed in Escherichia coli BL21(DE3) using trimethylated peptide substrate by RFMS assay.

The target in data set [3] is T3, Lysine-specific demethylase 4D (Homo sapiens, UniProt Q6B0I6).
T3 sequence (Q6B0I6 whole entry): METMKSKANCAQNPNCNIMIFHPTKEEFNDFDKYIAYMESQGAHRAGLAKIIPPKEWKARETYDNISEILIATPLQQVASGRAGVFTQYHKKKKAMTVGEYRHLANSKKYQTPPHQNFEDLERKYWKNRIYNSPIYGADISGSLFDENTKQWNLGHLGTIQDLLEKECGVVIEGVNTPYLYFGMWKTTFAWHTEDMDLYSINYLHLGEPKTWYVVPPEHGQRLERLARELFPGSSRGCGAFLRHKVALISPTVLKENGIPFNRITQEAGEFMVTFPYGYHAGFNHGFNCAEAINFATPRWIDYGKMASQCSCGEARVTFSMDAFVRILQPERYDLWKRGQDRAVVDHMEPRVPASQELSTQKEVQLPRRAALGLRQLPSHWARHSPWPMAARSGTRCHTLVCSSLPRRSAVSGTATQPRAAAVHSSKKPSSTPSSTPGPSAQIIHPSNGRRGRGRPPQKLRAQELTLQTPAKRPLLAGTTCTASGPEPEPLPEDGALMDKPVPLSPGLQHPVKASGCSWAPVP
Put plainly: Inhibition of KDM4D (unknown origin) by RFMS assay.

Data set [4] deals with T4, Lysine-specific demethylase 4E (Homo sapiens, UniProt B2RXH2).
T4 sequence (B2RXH2 whole entry): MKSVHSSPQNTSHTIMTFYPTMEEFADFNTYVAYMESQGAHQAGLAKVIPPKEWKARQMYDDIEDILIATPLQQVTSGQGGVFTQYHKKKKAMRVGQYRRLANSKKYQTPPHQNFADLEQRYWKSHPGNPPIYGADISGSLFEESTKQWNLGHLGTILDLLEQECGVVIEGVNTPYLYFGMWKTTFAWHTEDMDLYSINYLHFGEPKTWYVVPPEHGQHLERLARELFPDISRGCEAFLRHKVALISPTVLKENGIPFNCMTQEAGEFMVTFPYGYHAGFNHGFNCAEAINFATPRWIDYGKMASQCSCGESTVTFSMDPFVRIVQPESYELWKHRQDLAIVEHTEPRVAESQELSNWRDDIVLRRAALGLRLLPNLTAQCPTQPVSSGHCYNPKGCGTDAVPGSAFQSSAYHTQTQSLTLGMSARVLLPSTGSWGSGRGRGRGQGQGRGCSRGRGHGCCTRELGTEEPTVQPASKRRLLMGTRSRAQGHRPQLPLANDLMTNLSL
The data set can be described thus: Inhibition of KDM4E (unknown origin) by RFMS assay.

The target in data set [5] is Lysine-specific demethylase 6B (Homo sapiens, UniProt O15054). Put plainly: Inhibition of KDM6B (unknown origin) by RFMS assay.
Data set [6] concerns the target Prolyl hydroxylase EGLN3 (Homo sapiens, UniProt Q9H6Z9). The data set can be described thus: Inhibition of full-length EGLN3 (unknown origin) expressed in Escherichia coli BL21(DE3) cells by HTRF assay. (Time-resolved FRET reads energy transfer from a long-lived donor to a nearby acceptor.)
In data set [7] the target is T2, Lysine-specific demethylase 4C. The data set can be described thus: Inhibition of N-terminal his-tagged full-length human KDM4C transfected in U2OS cells assessed as inhibition of H3K9Me3 demethylation for 24 hrs. The class given is cell-based.
In data set [8] the target is T5, Lysine-specific demethylase 5C (Homo sapiens, UniProt P41229). The data set can be described thus: Inhibition of KDM5C catalytic domain (1 -764 aa) (unknown origin) expressed in Sf9 cells using H3K4Me3 peptide as substrate by RFMS assay.
In data set [9] the target is T5, Lysine-specific demethylase 5C. Put plainly: Inhibition of human KDM5C transfected in U2OS cells assessed as inhibition of […] demethylation for 24 hrs. The class given is cell-based. Summed up:
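High-content cell imaging assay in U2OS cells overexpressing KDM5C, the same cell type as the KDM4C cellular mechanistic assay. Cellular potency reported as pIC50.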

A short description of data set [10]: physchem. To be noted: buffer, pH 7.4.
The target in data set [11] is T2, Lysine-specific demethylase 4C. The data set can be described thus: Inhibition of N-terminal HALO-tagged full-length human KDM4C transfected in U2OS cells assessed as inhibition of H3K9Me3 demethylation for 24 hrs.
The nature of data set [12]: Dissociation constant, pKa of the compound. The class given is physicochemical.

T5 sequence (P41229 whole entry, the tested form may be a part): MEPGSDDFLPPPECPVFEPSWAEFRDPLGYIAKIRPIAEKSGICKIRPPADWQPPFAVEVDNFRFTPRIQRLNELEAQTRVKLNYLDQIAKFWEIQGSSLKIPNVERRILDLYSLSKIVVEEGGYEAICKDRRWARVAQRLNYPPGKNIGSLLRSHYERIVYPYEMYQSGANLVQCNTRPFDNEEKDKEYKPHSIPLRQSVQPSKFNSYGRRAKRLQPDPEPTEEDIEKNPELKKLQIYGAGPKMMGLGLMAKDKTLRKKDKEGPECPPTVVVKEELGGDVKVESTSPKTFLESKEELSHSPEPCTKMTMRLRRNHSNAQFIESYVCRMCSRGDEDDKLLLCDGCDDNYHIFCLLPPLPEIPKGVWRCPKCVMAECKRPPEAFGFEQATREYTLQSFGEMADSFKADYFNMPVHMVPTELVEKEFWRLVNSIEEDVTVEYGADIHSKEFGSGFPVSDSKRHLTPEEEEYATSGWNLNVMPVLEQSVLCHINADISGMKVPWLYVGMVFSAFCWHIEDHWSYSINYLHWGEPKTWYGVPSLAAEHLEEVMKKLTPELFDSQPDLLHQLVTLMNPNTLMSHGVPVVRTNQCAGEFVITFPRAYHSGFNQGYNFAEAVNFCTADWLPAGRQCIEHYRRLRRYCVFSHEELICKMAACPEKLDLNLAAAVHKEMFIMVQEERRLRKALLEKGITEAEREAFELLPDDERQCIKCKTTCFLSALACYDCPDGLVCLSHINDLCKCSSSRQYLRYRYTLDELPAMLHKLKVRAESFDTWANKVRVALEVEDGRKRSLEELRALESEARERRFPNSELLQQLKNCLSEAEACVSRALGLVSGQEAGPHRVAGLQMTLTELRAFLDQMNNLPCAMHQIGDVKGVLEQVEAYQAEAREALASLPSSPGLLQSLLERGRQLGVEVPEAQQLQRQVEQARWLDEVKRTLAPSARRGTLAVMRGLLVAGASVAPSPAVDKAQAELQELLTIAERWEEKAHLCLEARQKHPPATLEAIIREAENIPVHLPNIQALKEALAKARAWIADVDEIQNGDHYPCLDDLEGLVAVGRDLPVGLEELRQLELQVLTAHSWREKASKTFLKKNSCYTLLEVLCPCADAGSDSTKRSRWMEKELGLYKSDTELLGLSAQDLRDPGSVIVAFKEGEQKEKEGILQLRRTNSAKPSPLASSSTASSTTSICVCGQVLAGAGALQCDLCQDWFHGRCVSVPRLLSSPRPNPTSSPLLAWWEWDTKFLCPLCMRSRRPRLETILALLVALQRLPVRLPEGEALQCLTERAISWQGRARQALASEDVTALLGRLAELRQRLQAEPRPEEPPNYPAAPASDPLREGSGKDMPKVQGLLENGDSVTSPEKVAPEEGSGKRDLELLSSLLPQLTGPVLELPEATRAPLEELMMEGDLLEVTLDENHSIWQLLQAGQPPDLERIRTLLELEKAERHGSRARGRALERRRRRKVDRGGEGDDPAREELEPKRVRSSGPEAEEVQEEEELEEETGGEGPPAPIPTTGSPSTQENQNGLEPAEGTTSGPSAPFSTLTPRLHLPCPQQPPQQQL
Lysine-specific demethylase 6B, sequence (O15054 whole entry): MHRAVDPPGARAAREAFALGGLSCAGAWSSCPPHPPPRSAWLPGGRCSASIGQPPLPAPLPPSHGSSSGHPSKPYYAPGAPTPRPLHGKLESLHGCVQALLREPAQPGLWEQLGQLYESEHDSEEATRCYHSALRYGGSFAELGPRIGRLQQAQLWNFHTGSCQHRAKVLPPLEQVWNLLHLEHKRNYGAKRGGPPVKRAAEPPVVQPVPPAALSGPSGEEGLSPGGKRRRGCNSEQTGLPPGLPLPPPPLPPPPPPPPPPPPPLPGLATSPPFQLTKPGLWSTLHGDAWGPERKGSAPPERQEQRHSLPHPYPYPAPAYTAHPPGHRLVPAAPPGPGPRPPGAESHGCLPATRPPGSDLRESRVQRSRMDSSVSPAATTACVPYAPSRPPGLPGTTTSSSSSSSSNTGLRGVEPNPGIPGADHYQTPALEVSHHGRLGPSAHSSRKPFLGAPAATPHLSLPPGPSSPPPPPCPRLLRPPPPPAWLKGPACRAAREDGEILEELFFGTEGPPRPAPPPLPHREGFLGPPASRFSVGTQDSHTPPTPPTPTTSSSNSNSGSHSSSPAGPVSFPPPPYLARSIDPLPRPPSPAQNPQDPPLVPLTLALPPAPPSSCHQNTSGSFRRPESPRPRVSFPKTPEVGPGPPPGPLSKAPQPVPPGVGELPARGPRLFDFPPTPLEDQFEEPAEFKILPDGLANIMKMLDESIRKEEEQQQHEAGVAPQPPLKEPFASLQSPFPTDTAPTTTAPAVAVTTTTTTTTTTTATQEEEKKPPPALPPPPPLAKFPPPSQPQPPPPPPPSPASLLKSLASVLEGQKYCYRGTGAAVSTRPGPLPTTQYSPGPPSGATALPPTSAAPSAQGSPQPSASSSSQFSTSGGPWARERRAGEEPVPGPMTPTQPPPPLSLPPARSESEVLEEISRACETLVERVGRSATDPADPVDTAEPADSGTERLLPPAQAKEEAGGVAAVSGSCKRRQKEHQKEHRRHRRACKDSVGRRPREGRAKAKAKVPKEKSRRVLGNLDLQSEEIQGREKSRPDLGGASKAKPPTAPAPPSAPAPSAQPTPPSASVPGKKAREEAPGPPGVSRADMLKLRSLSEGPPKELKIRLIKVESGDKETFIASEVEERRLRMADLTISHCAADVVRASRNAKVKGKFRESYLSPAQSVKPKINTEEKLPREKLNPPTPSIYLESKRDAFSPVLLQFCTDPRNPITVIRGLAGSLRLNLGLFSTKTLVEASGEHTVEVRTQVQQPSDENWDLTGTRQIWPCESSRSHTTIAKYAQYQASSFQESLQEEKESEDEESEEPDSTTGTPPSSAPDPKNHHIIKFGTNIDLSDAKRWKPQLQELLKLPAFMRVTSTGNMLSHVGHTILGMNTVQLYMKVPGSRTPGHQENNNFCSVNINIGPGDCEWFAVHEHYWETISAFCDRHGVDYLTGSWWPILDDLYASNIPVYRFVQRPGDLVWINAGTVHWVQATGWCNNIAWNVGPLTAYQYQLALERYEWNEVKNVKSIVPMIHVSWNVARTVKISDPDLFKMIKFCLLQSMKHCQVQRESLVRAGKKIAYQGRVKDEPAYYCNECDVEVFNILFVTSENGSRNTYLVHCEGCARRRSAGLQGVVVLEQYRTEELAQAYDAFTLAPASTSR
Prolyl hydroxylase EGLN3, sequence (Q9H6Z9 whole entry): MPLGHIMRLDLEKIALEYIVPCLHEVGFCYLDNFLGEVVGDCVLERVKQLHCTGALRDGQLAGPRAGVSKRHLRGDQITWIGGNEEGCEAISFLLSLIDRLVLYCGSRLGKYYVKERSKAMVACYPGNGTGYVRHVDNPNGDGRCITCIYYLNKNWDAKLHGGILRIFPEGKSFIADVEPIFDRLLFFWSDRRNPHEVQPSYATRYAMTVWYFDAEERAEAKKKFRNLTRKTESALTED

Turning to `O=c1[nH]c(Oc2cnn(CC3CCCCC3)c2)nc2cnccc12`, the IC50 in [1] was 631 nM; in [2] it was 631 nM; in data set [3] it was 398 nM; in data set [4] it was 501 nM; in data set [5], more than 100000 nM; in data set [6], more than 100000 nM. Moreover, the IC50 is 5010 nM in [7], 79.4 nM in data set [8], 2500 nM in [9] (read-out: IC50) and 2000 nM in data set [11]. Further, the log distribution coefficient (logD) (usually lipophilicity at a set pH, counting ionised and neutral species) in [10] was determined as 2.9.
Regarding `CCSc1nc2cnccc2c(=O)[nH]1`, the IC50 is 794 nM in data set [2] and more than 100000 nM in data set [7]. In data set [12], the pKa (in general, the negative logarithm of the acid dissociation constant) came to 6.8.
In the case of `O=c1[nH]c(Oc2cnn(C3CCCC3)c2)nc2cnccc12`, the IC50 in [1] is 794 nM; in data set [2], 631 nM; in data set [3], 501 nM; in data set [4], 398 nM; in [5] it was more than 100000 nM; in [6], more than 100000 nM. Also, the IC50 is 126 nM in data set [8], 2500 nM in data set [9] (read-out: IC50), 5010 nM in data set [9] (read-out: pIC50 (converted)) and 2000 nM in data set [11]. Besides, in [10], the logD was 1.7.
With `O=c1[nH]c(Oc2cnn(Cc3ccccc3)c2)nc2cnccc12`, the IC50 in data set [1] was 631 nM; in data set [2] it was 501 nM; in [3] it was 398 nM; in data set [4], 501 nM; in data set [5], more than 100000 nM; in data set [6] it was more than 100000 nM. The IC50 was 5010 nM in [7], 63.1 nM in data set [8], 3980 nM in data set [9] (read-out: pIC50 (converted)) and 2000 nM in data set [11]. The logD in data set [10] came out at 1.8.
Turning to `CCCc1nc2cnccc2c(=O)[nH]1`, in [2], the IC50 is 12600 nM. For the same compound, in data set [12], the pKa came to 8.8.
As for `O=c1[nH]c(Oc2ccc(Cl)c(O)c2)nc2cnccc12`, the IC50 in [1] is 398 nM; in data set [2], 398 nM; in [3], 316 nM; in [4], 126 nM; in data set [5], more than 100000 nM; in data set [6], more than 100000 nM. Further, the IC50 was 200 nM in data set [8], 31600 nM in data set [9] (read-out: pIC50 (converted)) and 2000 nM in data set [11]. Also, in data set [10], the logD is 1.1.
In data set [2], `CCNc1nc2cnccc2c(=O)[nH]1` showed an IC50 of 3160 nM. The pKa in data set [12] amounted to 8.6.
On to `CCOc1nc2cnccc2c(=O)[nH]1`, for which the IC50 in [2] was 1000 nM; in data set [7], 63100 nM. The compound further returned a pKa in data set [12] of 7.5.
